Data set [1] has as its system unstimulated normal cells (resting lymphocytes, PBMC). Briefly: Growth inhibition of normal cells: resting lymphocytes. It counts as cell-based. The following applies: read-out: lymph (resting) IC50; resting human lymphocytes (PBMC), MTT, 3 d. Summed up: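 Human lymphocytes (PBMCs) from preservative-free heparinised peripheral blood, left unstimulated (no PHA-P), run like the HeLa MTT assay: 1 × 10^4 cells/well, test compound 0–100 μM, but exposure 3 d. Freshly prepared MTT (5 mg/mL) added for 4 h; absorbance at 570 nm (reference 630 nm). Triplicate; IC50 as 50% growth inhibition.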

Data set [2] has as its system human cervical epitheloid carcinoma (HeLa) cells. Nature of the data set: Growth inhibition of HeLa cells. The class given is cell-based. The following applies: read-out: HeLa IC50, MTT after 7 d, triplicate. The method, boiled down:
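Seeded at 1 × 10^4 cells/well, 1 h, then test compound 0–100 μM for 7 d. Freshly prepared MTT (5 mg/mL) added for 4 h, absorbance read at 570 nm (reference 630 nm). Triplicate, averaged; IC50 = 50% growth inhibition.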

Data set [3] has as its system panel of 60 cancer cell lines. Nature of the data set: DTP. The class given is cell-based. The following applies: for TGI range / TGI Δ: 60 cell lines (log scale).
Data set [4] can be described thus: in vivo hollow fiber studies.
The test system of data set [5] is RPMI-8226. Briefly: DTP 60-cell-line panel: RPMI-8226. The class given is cell-based. The following applies: leukemia RPMI-8226, Tables 3, 4.
For data set [6], the system named is COLO 205. Briefly: DTP 60-cell-line panel: COLO 205. The class given is cell-based. The conditions noted are these: colon COLO205.
Data set [7] concerns RXF393. Nature of the data set: DTP 60-cell-line panel: RXF393. The conditions noted are these: renal RXF393, Table 3. The class given is cell-based.
Data set [8] has as its system leukemia SR cell line. Nature of the data set: DTP 60-cell-line panel: SR. It counts as cell-based.
The subject of data set [9] is A549/ATCC. Briefly: DTP 60-cell-line panel: A549/ATCC. It counts as cell-based. The following applies: nonsmall cell lung A549/ATCC, Tables 3, 4.
The test system of data set [10] is KM12. Nature of the data set: DTP 60-cell-line panel: KM12. It counts as cell-based. The following applies: colon KM12; Table 3.
For data set [11], the system named is OVCAR-3. Nature of the data set: DTP 60-cell-line panel: OVCAR-3. The class given is cell-based. The following applies: ovarian OVCAR-3, Table 3.
In data set [12] the test system is UACC-62. Briefly: DTP 60-cell-line panel: UACC-62. It counts as cell-based. The following applies: melanoma UACC-62.
The subject of data set [13] is IGROV ovarian cell line. The following applies: cited from earlier work.
Data set [14] can be described thus: stability in solution. It counts as physicochemical. The following applies: in solution (dichloromethane for 4).

SMILES strings stand for the structures. Entries after “also recorded” stand apart in the source; their conditions may differ.

This is an account of results in publication PMC3993921 (Inorganic Chemistry, 2014).

Consider `Cc1cc(C)n(C(=S)[S][Au][PH](CCCCCC[PH]([Au][S]C(=S)n2nc(C)cc2C)(c2ccccc2)c2ccccc2)(c2ccccc2)c2ccccc2)n1` [Compound 11, Dinuclear Bis(3,5-dimethylpyrazol-1-yldithiocarbamato)-bis-(diphenylphosphino)hexane Gold(I)], for which, in data set [1], the concentration for half-maximal inhibition (IC50) was 18.2 ± 15.9 µM. Besides, the 50% inhibitory concentration (IC50) in [2] worked out at 0.14 ± 0.01 µM. In data set [3], the TGI range is 2.38 and the “TGI Δ” value was found to be 1.87. Further, the “GI50 MG-MID” value in data set [3] (median over 60 cell lines (log scale)) is given as “–6.25”. Besides, the activity in vivo entry in data set [4] was “could not be delivered to the targets; also recorded: not so great”.

Turning to `Cc1cc(C)n(C(=S)[S][Au-][P+](c2ccccc2)(c2ccccc2)c2ccccc2)n1` [Compound 2, 3,5-dimethylpyrazolyl-1-dithiocarbamato-triphenylphosphinogold(I)], the IC50 in data set [1] came to 9.53 ± 3.18 µM; in data set [2], 2.63 ± 0.1 µM.

Turning to `S=C([S][Au-][P+](CCCCCC[P+]([Au-][S]C(=S)n1ncc2ccccc21)(c1ccccc1)c1ccccc1)(c1ccccc1)c1ccccc1)n1ncc2ccccc21` [Compound 12, Dinuclear Bis(indazol-1-yldithiocarbamato)-bis-(diphenylphosphino)hexane Gold(I)], the figures for the IC50 in data set [1] and in data set [2] were 37.7 ± 12.6 µM and 4.04 ± 0.49 µM, respectively.

For the compound `N.N.[Cl][Pt][Cl]` [cis-platin, reference compound], the 50% inhibitory concentration (IC50) in data set [2] amounted to 0.45 ± 0.09 µM.

On to `S=C([S][Au][PH](CCC[PH]([Au][S]C(=S)n1cccn1)(c1ccccc1)c1ccccc1)(c1ccccc1)c1ccccc1)n1cccn1` [Compound 7, Bis(pyrazol-1-yldithiocarbamato)-bis-(diphenylphosphino)propane Dinuclear Gold(I)], for which the half-maximal inhibitory concentration (IC50) in data set [1] turned out to be 7.05 ± 2.02 µM; in data set [2] it was 3.07 ± 0.48 µM.

On to `S=C([S][Au-][P+](CCC[P+]([Au-][S]C(=S)n1ncc2ccccc21)(c1ccccc1)c1ccccc1)(c1ccccc1)c1ccccc1)n1ncc2ccccc21` [Compound 9, Bis(indazol-1-yldithiocarbamato)-bis-(diphenylphosphino)propane Dinuclear Gold(I)], for which the IC50 in data set [1] is 18.5 ± 3.88 µM; in data set [2] it was 3.38 ± 0.3 µM.

In the case of `S=C([S][Au][PH](c1ccccc1)(c1ccccc1)c1ccccc1)n1cccn1` [Compound 1, Pyrazolyl-1-dithiocarbamato-triphenylphosphinogold(I)], the IC50 worked out at 9.05 ± 3.5 µM in data set [1] and 2.56 ± 0.12 µM in data set [2].

Consider `S=C([S][Au-][P+](CCCCCC[P+]([Au-][S]C(=S)n1cccn1)(c1ccccc1)c1ccccc1)(c1ccccc1)c1ccccc1)n1cccn1` [Compound 10, Dinuclear Bis(pyrazol-1-yldithiocarbamato)-bis-(diphenylphosphino)hexane Gold(I)], for which the concentration for 50% growth inhibition (GI50) came to 0.19 µM in data set [5]; 0.31 µM in data set [6] (Tables 3, 4); 0.45 µM in data set [7]; 0.19 µM in [8] (Tables 3, 4); 0.38 µM in data set [9]; 0.43 µM in data set [10]. The GI50 in data set [11] was 0.7 µM; in data set [12] (Tables 3, 4), 0.38 µM. For the same compound, the TGI in data set [5] was 0.53 µM; in data set [6] (Table 3) it was over 100 µM; in data set [8] (Tables 3, 4), 2.41 µM; in [9], over 100 µM; in data set [10] it was 1.73 µM; in data set [11], 14.20 µM. Moreover, the TGI in [12] (Table 3) is over 100 µM. For the same compound, the CC50 in data set [5] (read-out: LC50) is over 100 µM; in [6] (read-out: LC50, Tables 3, 4), over 100 µM; in data set [7] (read-out: LC50), over 100 µM; in data set [8] (read-out: LC50, Tables 3, 4), over 100 µM; in data set [9] (read-out: LC50), over 100 µM; in [11] (read-out: LC50), over 100 µM. Further, the CC50 in data set [12] (read-out: LC50, Tables 3, 4) is over 100 µM. The 50% inhibitory concentration (IC50) in data set [1] amounted to 18.9 ± 5.66 µM; in [2], 0.51 ± 0.08 µM. The compound also had a TGI range in data set [3] of 2.28. In addition, in data set [3], the “TGI Δ” value is listed as 1.92. Further, the activity in vivo result in data set [4] is listed as “not so great”.

`Cc1cc(C)n(C(=S)[S][Au-][P+](CCC[P+]([Au-][S]C(=S)n2nc(C)cc2C)(c2ccccc2)c2ccccc2)(c2ccccc2)c2ccccc2)n1` [Compound 8, Bis(3,5-dimethylpyrazol-1-yldithiocarbamato)-bis-(diphenylphosphino)propane Dinuclear Gold(I)]: the IC50 in data set [1] was determined as 6.13 ± 2.92 µM; in data set [2], 6.96 ± 0.51 µM.

As to `CCN(CC)C(=S)[S][Au][PH](CC)(CC)CC` [[(Et3P)Au(S2CNEt2)]], in [13], the ID50 is 0.012 µg/mL.

Turning to `S=C([S][Au][PH](c1ccccc1)(c1ccccc1)c1ccccc1)n1ncc2ccccc21` [Compound 3, Indazolyl-1-dithiocarbamato-triphenylphosphinogold(I)], the half-inhibitory concentration (IC50) in [1] turned out to be 14 ± 10.5 µM; in data set [2], 2.56 ± 0.17 µM.

For the compound `S=C([S][Au][PH](CC[PH]([Au][S]C(=S)n1cccn1)(c1ccccc1)c1ccccc1)(c1ccccc1)c1ccccc1)n1cccn1` [Compound 4, Bis-(pyrazolyl-1-dithiocarbamato)-bis-(diphenylphosphino)ethane Dinuclear Gold(I)], the stability in solution entry in data set [14] is reported as “readily transforming to the Au18 cluster”.

What is called IC50 is the concentration that inhibits the measured activity by half. A word on the GI50: it is the concentration at which growth is held to half of that of the control. Usually TGI stands for the concentration at which net growth stops. Read a low TGI as more potent growth arrest.
